The results in this text go back to ChEMBL document CHEMBL3272050, “Prostaglandin prodrugs. 5.1 Prostaglandin E2 ethylene ketal” (J Med Chem, 1977).

Each structure is given as a SMILES string. Activity calls are given as the source filed them. The rule behind the calls is not given here.

The subject of series [1] is Rhesus monkey. Nature of the series: Increase of uterine contractions in rhesus monkey at 5.62 mg, po administered on 100th day of pregnancy. The format is functional, organism-based. The following applies: Macaca mulatta. The gist of the method:
(§1)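 Female rhesus monkeys on day 100 of pregnancy received an oral dose of 5.62 or 16.87 mg in 0.1 M THAM buffer, pH 8.5. Uterine contraction frequency and amplitude (mmHg) were recorded through an open-ended catheter in the amniotic cavity and compared with pretreatment activity.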

The nature of series [2]: Chemical stability of the compound assessed as formation of prostaglandin E2 at 6.31 x 10^-4 M at pH 2.08 at 25 degC by HPLC analysis. The format is physicochemical. The following applies: buffer, pH 2.08, 631 µM. The gist of the method: (§2)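 Ketal incubated at 25 ± 0.5 °C, pH 2.0–6.5, in 0.1 M buffers (HCl, chloroacetic, acetic, succinic, phosphoric) with ionic strength set to 0.10 M by KCl. Initial ketal was 0.25 mg/mL at pH 2.0–3.5 and 0.50 mg/mL at pH 4.5–6.5. Timed aliquots were EtOAc-extracted for HPLC at 263 nm, quantified by peak-area ratios against calibration mixtures, and first-order rate constants fitted.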

Series [3] in a line: Chemical stability of the compound assessed as formation of prostaglandin E2 at 12.61 x 10^-4 M at pH 4.53 at 25 degC by HPLC analysis. The following applies: buffer, pH 4.53, 1261 µM. The class given is physicochemical. The method in brief: as §2
In series [4] the test system is Rhesus monkey. Put plainly: Increase of uterine motility in rhesus monkey at 5.62 mg, po administered on 100th day of pregnancy. The format is functional, organism-based. The note with it: Macaca mulatta. The gist of the method: as §1
Series [5] has as its system Rhesus monkey. Nature of the series: Increase of amplitude of uterine contractions in rhesus monkey at 5.62 mg, po administered on 100th day of pregnancy. The format is functional, Macaca mulatta. The method in brief: as §1
Series [6] is described as follows: Drug metabolism assessed as disappearance of compound at pH 3.5 at 25 degC by HPLC analysis. The class given is physicochemical. The following applies: read-out: Drug metabolism. The method in brief:
as §2

The nature of series [7]: Chemical stability of the compound assessed as formation of prostaglandin E2 at 6.31 x 10^-4 M at pH 2.99 at 25 degC by HPLC analysis. The note with it: buffer, pH 2.99, 631 µM. The class given is physicochemical. The gist of the method: as §2
Series [8] can be described thus: Chemical stability of the compound assessed as formation of prostaglandin E2 at 12.61 x 10^-4 M at pH 5.50 at 25 degC by HPLC analysis. The following applies: buffer, pH 5.5, 1261 µM. The class given is physicochemical. The method in brief:
as §2

The test system of series [9] is Rhesus monkey. Nature of the series: Increase of amplitude of uterine contractions in rhesus monkey at 16.87 mg, po administered on 100th day of pregnancy. The class given is functional, organism-based. The note with it: Macaca mulatta. The gist of the method:
as §1

Series [10] in a line: Chemical stability of the compound assessed as half life of formation of prostaglandin E2 at pH 2 at 25 degC by HPLC analysis. The note with it: buffer. The format is physicochemical. The method in brief:
as §2

Series [11] is described as follows: Chemical stability of the compound assessed as formation of prostaglandin E2 at pH 2.08 to 6.50 at 25 degC by HPLC analysis. The class given is physicochemical. The note with it: buffer. The method in brief:
as §2

Series [12] can be described thus: Chemical stability of the compound assessed as formation of prostaglandin E2 at 6.31 x 10^-4 M at pH 3.50 at 25 degC by HPLC analysis. The format is physicochemical. The following applies: buffer, pH 3.5, 631 µM. The method in brief:
as §2

Series [13] in a line: Chemical stability of the compound assessed as formation of prostaglandin E2 at 12.61 x 10^-4 M at pH 6.50 at 25 degC by HPLC analysis. The class given is physicochemical. The following applies: buffer, pH 6.5, 1261 µM. The gist of the method:
as §2

For series [14], the system named is Rhesus monkey. Put plainly: Increase of uterine contractions in rhesus monkey at 16.87 mg, po administered on 100th day of pregnancy. The format is functional, organism-based. The note with it: Macaca mulatta. The gist of the method:
as §1

The nature of series [15]: Chemical stability of the compound assessed as formation of prostaglandin A2 at pH 3.50. The format is physicochemical. The note with it: buffer, pH 3.5.
Series [16] is described as follows: Chemical stability of the compound assessed as formation of prostaglandin A2 at pH 6.50. The format is physicochemical. The following applies: buffer, pH 6.5.
A short description of series [17]: Chemical stability of the compound assessed as formation of prostaglandin A2 at pH 5.50. The format is physicochemical. The note with it: buffer, pH 5.5.
Series [18] in a line: Chemical stability of the compound assessed as formation of prostaglandin A2 at pH 2.08. The format is physicochemical. The note with it: buffer.
Series [19] in a line: Chemical stability of the compound assessed as formation of prostaglandin A2 at 6.31 x 10^-4 M at pH 3.50 at 25 degC by HPLC analysis. The format is physicochemical. The following applies: buffer, pH 3.5, 631 µM. The gist of the method:
as §2

Series [20] in a line: Chemical stability of the compound assessed as formation of prostaglandin A2 at 12.61 x 10^-4 M at pH 4.53 at 25 degC by HPLC analysis. The class given is physicochemical. The following applies: buffer, pH 4.53, 1261 µM. The method in brief:
as §2

Series [21] is described as follows: Chemical stability of the compound assessed as formation of prostaglandin A2 at pH 4.53. The note with it: buffer. The class given is physicochemical.
A short description of series [22]: Chemical stability of the compound assessed as half life of formation of prostaglandin A2 at pH 2 at 25 degC by HPLC analysis. The class given is physicochemical. The following applies: buffer. The gist of the method: as §2
Series [23] is described as follows: Chemical stability of the compound assessed as formation of prostaglandin A2 at pH 2.99. The following applies: buffer. The class given is physicochemical.

`CCCCC[C@H](O)/C=C/[C@H]1[C@H](O)CC2(OCCO2)[C@@H]1C/C=C\CCCC(=O)O`: the outcome in [1], in series [4], in [9] and in [14] was Active. Besides, the K in [2] is reported as 1.93 ×10⁻⁴ /s; in [3] it was 7.61 ×10⁻⁷ /s; in series [7], 2.29 ×10⁻⁵ /s; in series [8], 1.71 ×10⁻⁷ /s; in series [11] it was 2.24 ×10⁻² /s/M; in series [12], 5.78 ×10⁻⁶ /s. The K in series [13] stood at 2.58 ×10⁻⁸ /s. Moreover, in [5], the Activity came to 7 mmHg. Besides, the degraded in [6] was 70%. Besides, the t1/2 in series [10] was 1 h.

Take `CCCCC[C@H](O)/C=C/[C@H]1[C@H](O)CC(=O)[C@@H]1C/C=C\CCCC(=O)O` [DINOPROSTONE]: the K in series [15] was 2.3 ×10⁻⁷ /s; in series [16] it was 5.3 ×10⁻⁷ /s; in series [17], 4 ×10⁻⁷ /s; in [18], 5.8 ×10⁻⁷ /s; in [19], 5.8 ×10⁻⁷ /s; in [20], 3.36 ×10⁻⁷ /s. For the same molecule, the K in series [21] stood at 3.1 ×10⁻⁷ /s; in series [23], 2.8 ×10⁻⁷ /s. Moreover, the t1/2 in series [22] amounted to 336 h.
